High-throughput results: PubChem BioAssay, several laboratories
Only some compounds are listed: those with a hit (about 2.9% of all), similar ones and a draw of the others.
MEKK3 PB1 HTS: MEKK3-MEK5 PB1 interaction, increase or decrease | 1.4% of 290,000 active | Q99759 | binding response (% of control), % at 10 µM | AID 1529 | bead-based flow cytometry, Alexa488-MEK5 binding to MEKK3; actives lie on both sides; 0 = blocked by unlabeled MEK5, 100 = vehicle;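 active = binding response more than 3 SD above or below the average of its plate-row segment, actives on both sides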;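 also: Alexa488 bead fluorescence after subtracting the streptavidin-only scavenger bead signal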
Target sequence (Q99759 whole entry, looked up): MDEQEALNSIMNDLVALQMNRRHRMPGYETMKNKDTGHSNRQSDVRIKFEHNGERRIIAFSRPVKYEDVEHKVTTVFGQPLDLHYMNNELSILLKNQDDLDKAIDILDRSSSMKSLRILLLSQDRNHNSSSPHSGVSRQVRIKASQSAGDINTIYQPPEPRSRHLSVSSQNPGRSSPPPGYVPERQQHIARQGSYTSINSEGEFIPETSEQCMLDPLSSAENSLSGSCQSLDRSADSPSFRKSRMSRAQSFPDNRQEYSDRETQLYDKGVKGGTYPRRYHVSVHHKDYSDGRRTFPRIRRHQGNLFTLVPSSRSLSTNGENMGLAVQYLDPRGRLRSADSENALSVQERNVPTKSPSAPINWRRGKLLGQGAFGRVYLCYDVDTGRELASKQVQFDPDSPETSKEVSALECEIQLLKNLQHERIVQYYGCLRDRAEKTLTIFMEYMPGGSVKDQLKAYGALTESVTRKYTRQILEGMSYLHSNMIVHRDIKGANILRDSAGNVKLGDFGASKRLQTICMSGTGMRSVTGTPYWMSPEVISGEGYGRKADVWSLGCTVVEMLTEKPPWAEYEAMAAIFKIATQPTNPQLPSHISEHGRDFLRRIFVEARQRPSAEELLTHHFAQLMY
MEKK2wt PB1 HTS: raises or lowers MEK5 binding to wildtype human MEKK2 PB1 domain | bead flow cytometry, Alexa488-MEK5 binding to MEKK2 WT; actives lie on both sides | binding response (% of control), % at 10 µM | 1.1% of 290,000 active | AID 1531; in the data active = binding response below about 67% or above about 130%
UBC13 polyUb: inhibitors of human UBC13 polyubiquitin chain formation. P61088. TR-FRET. inhibition, % at 20 µM. 0.47% of 330,000 active. AID 485273; in the data active = inhibition above about 45%, passing the limit was not always enough
Apaf1 inhib: human Apaf-1 inhibition. reconstituted apoptosome caspase-3 activity, DEVD-Rh110 fluorescence. inhibition, % at 20 µM. 0.71% of 330,000 active; active = inhibition of at least 40% at 20 µM;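 also: plate controls were DMSO wells for no effect and DEVD-CHO caspase inhibitor wells for full effect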
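Material: reconstituted apoptosome with Apaf-1, cytochrome c, caspase-9, procaspase-3, dATP. Technique: Rh110 fluorescence intensity. Buffer or medium: pH 7.5 Hepes buffer with CHAPS, BSA, DTT. Times: 30 min plus 50 min, RT.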
MEKK2 mut-MEK5: signal of MEK5 binding to mutant human MEKK2 PB1 domain; bead flow cytometry, Alexa488-MEK5 binding to MEKK2 mutant; percent response, % at 10 µM; 0.35% of 290,000 active; AID 1530; in the data active = percent response above about 24%, passing the limit was not always enough
MEKK2wt confirm: raises or lowers MEK5 binding to wildtype human MEKK2, retest; shares compounds with MEKK3 PB1 HTS; bead flow cytometry, Alexa488-MEK5 binding to MEKK2 WT; actives lie on both sides; binding response (% of control), % at 10 µM; 2.4% of 5,900 active; in the data active = binding response below about 16% or above about 210%; inactive = in between
MEKK2mut confirm: signal of MEK5 binding to mutant human MEKK2, retest | shares compounds with MEKK3 PB1 HTS | bead flow cytometry, Alexa488-MEK5 binding to MEKK2 mutant | percent response, % at 10 µM | 2% of 5,900 active; in the data active = percent response mostly above about 71%, no sharp cut-off; inactive = mostly below about 38%;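 also: higher means compound restores mutant binding toward wildtype level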
MEKK3 confirm: confirmation of inhibitors of MEK5 binding to human MEKK3 | AID 1894 | 1.8% of 5,900 active | binding response (% of control), % at 10 µM | bead flow cytometry, Alexa488-MEK5 binding to MEKK3; active compounds read low | shares compounds with MEKK3 PB1 HTS;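 active = binding response below 72% of control, or above a set upper limit, though filed actives all read lower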;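 also: 100% = DMSO only wells and 0% = binding blocked by excess unlabeled MEK5; lower values mean stronger disruption of MEK5 binding to MEKK3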
The depositor's hits bear a star; nt = no result shown; [ ] = another dose, or the depositor's remark.

SMILES | MEKK3 PB1 HTS | MEKK2wt PB1 HTS | UBC13 polyUb | Apaf1 inhib | MEKK2 mut-MEK5 | MEKK2wt confirm | MEKK2mut confirm | MEKK3 confirm
CCc1ccc(-n2c(=O)c3c(C)c(C)sc3n(CC(=O)NCC3CCCO3)c2=O)cc1 (stereo not given) | 95 | 94 | 13 | -2 | -5 | nt | nt | nt
O=C(CSc1n[nH]c(=O)[nH]c1=O)c1ccccc1[N+](=O)[O-] | 64*[inhibitor] | 70 | 7 | -13 | -33 | 102 | 3 | 107
CCCNC(=S)NC1CC2CCC(C1)N2Cc1ccccc1 (stereo not given) | 82*[inhibitor] | 88 | -6 | -15 | -11 | 101 | 1 | 98
COc1cccc(OCC(O)CN2CCC(CN3C(=O)c4cccc5cccc(c45)C3=O)CC2)c1 (stereo not given) | 115 | 156* | 26 | 11 | -3 | 115 | 11 | 100
C/C(=N\NC(=O)c1ccc(Cl)cc1)c1ccc(N2CCOCC2)cc1 | 91 | 93 | 7 | 5 | -2 | nt | nt | nt
O=S(=O)(c1ccc(Cl)cc1)N1CCc2ccccc21 | 102 | 66 | -1 | 6 | 46* | 104 | 3 | 103
O=C(Nc1ccc(Cl)cc1)NC1CCCCC1Cc1ccco1 (stereo not given) | 69*[inhibitor] | 46*[inhibitor] | 6 | 7 | -9 | 112 | 18 | 105
O=C(NC1CC1)C1CCN(C2CCN(C(=O)CC3=CCCCC3)CC2)CC1 | 101 | 96 | -3 | 0 | -10 | nt | nt | nt
O=c1c2ccccc2c(C=Nc2ccc(Cl)cn2)c(O)n1-c1cc(Cl)ccc1N1CCOCC1 | 2.0*[inhibitor] | 2.0*[inhibitor] | -25 | 25 | -46 | 84 | -5 | 97
O=C(O)c1ccccc1C(=O)Nc1ccccn1 | 85 | 89 | 11 | -7 | -6 | nt | nt | nt
O=[N+]([O-])c1ccc(C[n+]2cccc3ccccc32)cc1 | 104 | 84 | 6 | -8 | 98* | 94 | -30 | 96
N#C/C(=N\Nc1ccc(Cl)c(Cl)c1)C(=O)C1CC1 | 45*[inhibitor] | 45*[inhibitor] | -3 | -2 | -8 | 94 | -2 | 99
C/C=C/c1ccc(OCCCCN(C)Cc2ccccc2)c(OC)c1 | 107 | 139* | 3 | 12 | 7 | 120 | 9 | 100
CN(C)S(=O)(=O)c1ccc(NC(=O)COc2cccc3c2OC(C)(C)C3)cc1 | nt | nt | 2 | 7 | nt | nt | nt | nt
CCOC(=O)c1sc(NC(=O)CSc2nc3c(c(=O)n2-c2ccc(C)cc2)SCC3)c(C(=O)OCC)c1C | 71*[inhibitor] | 73 | -14 | 10 | 8 | 95 | 7 | 101
Cc1ccc(N=Nc2ccc(O)c3ncccc23)cc1C | 99 | 86 | -120 | -4 | -11 | nt | nt | nt
Fc1ccc(-n2cc(CNCCc3cccnc3)c(-c3ccccc3Cl)n2)cc1 | 108 | 221* | 11 | -6 | 66* | 127 | 10 | 101
Cc1cc(-c2nn(-c3ccccc3F)cc2CNCCc2cnc[nH]2)c(C)s1 | 112 | 148* | 3 | -5 | 39 | 130 | 17 | 106
CC1OC(Nc2ccc(N=Nc3ccccc3)cc2)C(O)C(O)C1O (stereo not given) | 103 | 97 | -36 | 7 | -4 | nt | nt | nt
CCOc1ccc(CN2CCN(Cc3cccc4nonc34)CC2CCO)cc1 (stereo not given) | 104 | 117 | 4 | -20 | 19 | nt | nt | nt
CC1CCCCN1C(=O)COc1ccccc1F (stereo not given) | 135* | 113 | 0 | 6 | 0 | 104 | 0 | 103
O=C(OCCOCCN=C1NS(=O)(=O)c2ccccc21)c1ccccc1 | 99 | 97 | 2 | 1 | -5 | nt | nt | nt
CCc1ccc(NC(=O)CSc2nnc(-c3ccco3)o2)cc1 | 100 | 100 | -1 | 13 | 3 | nt | nt | nt
CCC(=O)N(CCc1ccccc1)Cc1cc2cc(OC)ccc2[nH]c1=O | 135* | 120 | 20 | -7 | 30 | 95 | 1 | 103
